# Assay results published in ChEMBL document CHEMBL1127457, “Nonpeptide renin inhibitors with good intraduodenal bioavailability and efficacy in dog” (J Med Chem, 1994).
# pIC50: −log10 of the molar value.
# Key:
# [1] = Average area under curve for compound at 1 mg/kg dose intravenous administration to Ferret; details: in vivo
# [2] = Average area under curve for the compound at 10 mg/kg dose after intraduodenal administration to rat; details: in vivo
# [3] = Average area under curve for the compound at 1 mg/kg dose after intravenous administration to rat; details: in vivo
# [4] = Average area under curve at 10 mg/kg dose after intraduodenal administration to Ferret; details: in vivo
# [5] = Average area under curve at 10 mg/kg intraduodenal administration to salt depleted dog; details: in vivo
# [6] = Average area under curve at 1 mg/kg intravenous administration to salt depleted dog; details: in vivo
# [7] = C(compound) was tested for percent […] bioavailability in rat; assay type: ADME, organism-based; details: in vivo, po
# How it was run: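 Intraduodenal rather than oral dosing: 10 mg/kg id, plus a 1 mg/kg iv bolus. Plasma drug levels were measured by renin-inhibition bioassay, which counts active metabolites as parent. Level–time data were fitted to a biexponential decay model to give AUC. Bioavailability is the dose-corrected AUCid/AUCiv for each experiment, given as mean ± SD of the mean; n=3 unless noted.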
# [8] = Oral bioavailability in dog (salt depleted); details: in vivo
# Canis familiaris [9] = experiment: Mean arterial pressure response following 10 mg/kg intraduodenal administration to salt depleted dog; details: in vivo, other
# Canis familiaris [10] = experiment: Mean arterial pressure response following 1 mg/kg intravenous administration to salt depleted dog; details: in vivo
# [11] = Oral bioavailability in ferret; details: in vivo
# [12] = Average peak plasma concentration of compound after 10 mg/kg intraduodenal administration to Ferret
# [13] = Average peak plasma concentration of compound after 10 mg/kg intraduodenal administration to rat
# [14] = Average peak plasma concentration of compound after 1 mg/kg intravenous administration in salt depleted dog; details: plasma
# [15] = Average peak plasma concentration of compound after 1 mg/kg intravenous administration to Ferret
# [16] = Average peak plasma concentration of compound after 1 mg/kg intravenous administration to rat
# [17] = Partition coefficient (logD6.5); details: octanol/water, pH 6.5
# [18] = Partition coefficient (logD7.4); details: octanol/water, pH 7.4
# [19] = Average peak plasma concentration of compound at 10 mg/kg intraduodenal administration in salt depleted dog; details: plasma
# Renin [20] = target: T1, Renin (Rattus norvegicus, UniProt P08424); experiment: (§1) Tested in vitro for its ability to inhibit the rat plasma renin; assay type: cell-free
# T1 sequence (P08424 whole entry): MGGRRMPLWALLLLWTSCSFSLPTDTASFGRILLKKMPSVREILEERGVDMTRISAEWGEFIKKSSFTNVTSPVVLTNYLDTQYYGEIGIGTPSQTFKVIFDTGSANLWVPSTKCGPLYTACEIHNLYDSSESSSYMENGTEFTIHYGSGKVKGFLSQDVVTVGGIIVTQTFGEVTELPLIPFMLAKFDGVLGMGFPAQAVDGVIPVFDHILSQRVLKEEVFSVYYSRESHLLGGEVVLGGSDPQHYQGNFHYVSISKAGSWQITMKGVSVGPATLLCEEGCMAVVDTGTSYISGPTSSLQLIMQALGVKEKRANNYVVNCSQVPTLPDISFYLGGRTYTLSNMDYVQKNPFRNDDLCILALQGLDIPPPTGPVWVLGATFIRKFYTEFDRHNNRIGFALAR
# How it was run: (§2)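 IC50 against renin in plasma from the named species (dog, ferret, human, rat); single determination in most cases.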
# Renin [21] = target: T2, Renin (Homo sapiens, UniProt P00797); experiment: Tested in vitro for its ability to inhibit the human plasma renin; assay type: cell-free; how it was run: as §2
# T2 sequence (P00797 whole entry): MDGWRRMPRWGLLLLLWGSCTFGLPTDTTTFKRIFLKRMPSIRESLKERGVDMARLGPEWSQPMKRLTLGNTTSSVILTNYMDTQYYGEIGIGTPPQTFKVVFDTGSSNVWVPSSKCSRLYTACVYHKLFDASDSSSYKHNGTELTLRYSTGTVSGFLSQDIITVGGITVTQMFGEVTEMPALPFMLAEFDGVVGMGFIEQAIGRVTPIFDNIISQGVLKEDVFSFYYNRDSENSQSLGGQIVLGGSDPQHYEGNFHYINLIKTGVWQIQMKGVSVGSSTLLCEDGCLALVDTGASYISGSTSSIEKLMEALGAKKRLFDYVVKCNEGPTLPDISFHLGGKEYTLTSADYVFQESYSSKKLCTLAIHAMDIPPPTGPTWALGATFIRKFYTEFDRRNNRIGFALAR
# Homo sapiens = species: Homo sapiens; details: Liver, Microsome
# Renin (Canis familiaris) = experiment: Tested in vitro for its ability to inhibit the dog plasma renin
# [22] = target: Renin (Mustela putorius furo); experiment: Tested in vitro for its ability to inhibit the ferret plasma renin
# [23] = Oral bioavailability in rat; details: in vivo; for bioavailability: intraduodenal, 10 mg/kg
# Renin [24] = target: T1, Renin; experiment: as §1; assay type: functional, cell-free; how it was run: as §2
SMILES,AUC [1],AUC [2],AUC [3],AUC [4],bioavailability [11],Cmax ([12]; plasma),Cmax ([13]; plasma),Cmax ([15]; plasma),Cmax ([16]; plasma),logD [17],logD [18],pIC50 (Renin [20]),pIC50 (Renin [21]),pIC50 (Renin (Canis familiaris)),pIC50 [22],bioavailability [23],Rate (nM min-1 (nM of cytochrome P450)-1) (Homo sapiens),other results
CCCC[C@H](N[C@@H](Cc1ccccc1)C(=O)N1CCC(OCOC)CC1)C(=O)N[C@@H](CC1CCCCC1)[C@@H](O)C[C@H](C(=O)NCCc1ccccn1)C(C)C,,,,,,,,,,,,5.15,8.03,7.48,6.29,,,
CCCC[C@H](N[C@@H](Cc1ccccc1)C(=O)N1CCC(OCOC)CC1)C(=O)N[C@@H](CC1CCCCC1)[C@@H](O)C[C@H](C(=O)NCc1cccnc1)C(C)C,827 ng·h/mL,3670 ng·h/mL,228 ng·h/mL,> 8170 ng·h/mL,> 98%,,,,,> 5,> 5,,,,,,2.27,F ([23]; po): 160%; Cmax ([12]; in vivo): > 4920 ng/mL; Cmax ([13]; in vivo): 2320 ng/mL; Cmax ([15]; in vivo): 3480 ng/mL; Cmax ([16]; in vivo): 560 ng/mL
CCCC[C@H](N[C@@H](Cc1ccccc1)C(=O)N1CCC(OCOC)CC1)C(=O)N[C@@H](CC1CCCCC1)[C@@H](O)C[C@H](C(=O)NCc1ccncc1)C(C)C,,760 ng·h/mL,653 ng·h/mL,,,,460 ng/mL,,2480 ng/mL,> 5,> 5,5.00,8.11,7.23,6.03,11%,0.78,
CCCC[C@H](N[C@@H](Cc1ccccc1)C(=O)N1CCC(OCOC)CC1)C(=O)N[C@@H](CC1CCCCC1)[C@@H](O)C[C@H](C(=O)NCCC1CCCCC1)C(C)C,,37 ng·h/mL,82 ng·h/mL,,,,30 ng/mL,,140 ng/mL,> 5,> 5,,7.40,,,4%,,

# Continued by rising pIC50 (Renin [21]), values first:
AUC [1],AUC [2],AUC [3],AUC [4],bioavailability [11],Cmax ([12]; plasma),Cmax ([13]; plasma),Cmax ([15]; plasma),Cmax ([16]; plasma),logD [17],logD [18],pIC50 (Renin [20]),pIC50 (Renin [21]),pIC50 (Renin (Canis familiaris)),pIC50 [22],bioavailability [23],SMILES,Rate (nM min-1 (nM of cytochrome P450)-1) (Homo sapiens),other results
2750 ng·h/mL,> 850 ng·h/mL,340 ng·h/mL,8220 ng·h/mL,29%,5500 ng/mL,> 480 ng/mL,3900 ng/mL,1310 ng/mL,> 5,> 5,,7.89,,,> 25%,CCCC[C@H](N[C@@H](Cc1ccccc1)C(=O)N1CCC(OCOC)CC1)C(=O)N[C@@H](CC1CCCCC1)[C@@H](O)C[C@H](C(=O)NCCN1CCCC1)C(C)C,,
3030 ng·h/mL,6870 ng·h/mL,3130 ng·h/mL,14100 ng·h/mL,46%,9120 ng/mL,4570 ng/mL,10000 ng/mL,6250 ng/mL,> 5,> 5,,7.92,7.12,6.00,21%,CCCC[C@H](N[C@@H](Cc1ccccc1)C(=O)N1CCC(OCOC)CC1)C(=O)N[C@@H](CC1CCCCC1)[C@@H](O)C[C@H](C(=O)NCc1ccccn1)C(C)C,3.52,pIC50 (Renin [24]): < 5.00
1870 ng·h/mL,1220 ng·h/mL,242 ng·h/mL,9750 ng·h/mL,51%,6500 ng/mL,910 ng/mL,2840 ng/mL,680 ng/mL,> 5,> 5,5.42,8.41,7.85,6.77,,CCCC[C@H](N[C@@H](Cc1ccccc1)C(=O)N1CCC(OCOC)CC1)C(=O)N[C@@H](CC1CCCCC1)[C@@H](O)C[C@H](C(=O)NCCN1CCOCC1)C(C)C,3.71,AUC [5]: 6530 ng·h/mL; AUC [6]: 1260 ng·h/mL; bioavailability [7]: 50%; bioavailability [8]: 52%; Arterial pressure (Canis familiaris [9]): 6449 % mmHg min; Arterial pressure (Canis familiaris [10]): 2849 % mmHg min; Cmax [14]: 7000 ng/mL; Cmax [19]: 1830 ng/mL
